Data as given in ChEMBL document CHEMBL4699441, “Identification and Preclinical Evaluation of the Bicyclic Pyrimidine γ-Secretase Modulator BMS-932481” (ACS Med Chem Lett, 2019).
Converted amounts (≈) assume the structure as drawn. The source made the active and inactive calls. No cut-off for these calls is given here.

Key:
Brain = experiment: Antialzheimer activity in rat brain assessed as reduction in amyloid beta (1 to 42) AUC at 3 mg/kg measured after 24 hrs relative to control; format: functional; parameters: scale not given: the % may be the effect or the level left
Outline: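 Rats dosed orally; brain Aβ1-42 followed over 24 h, and the reduction in brain Aβ1-42 AUC integrated over 0–24 h was fitted to an indirect response PK/PD model.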

H4 [1] = experiment: Inhibition of amyloid beta (1 to 40) secretion in human H4 cells overexpressing APP incubated for 24 hrs by MALDI-TOF mass spectrometric analysis; format: functional, cell-based
Cytochrome P450 2B6 = target: T1, Cytochrome P450 2B6 (Homo sapiens, UniProt P20813); experiment: Inhibition of CYP2B6 in human liver microsomes; format: ADME
T1 sequence (P20813 whole entry): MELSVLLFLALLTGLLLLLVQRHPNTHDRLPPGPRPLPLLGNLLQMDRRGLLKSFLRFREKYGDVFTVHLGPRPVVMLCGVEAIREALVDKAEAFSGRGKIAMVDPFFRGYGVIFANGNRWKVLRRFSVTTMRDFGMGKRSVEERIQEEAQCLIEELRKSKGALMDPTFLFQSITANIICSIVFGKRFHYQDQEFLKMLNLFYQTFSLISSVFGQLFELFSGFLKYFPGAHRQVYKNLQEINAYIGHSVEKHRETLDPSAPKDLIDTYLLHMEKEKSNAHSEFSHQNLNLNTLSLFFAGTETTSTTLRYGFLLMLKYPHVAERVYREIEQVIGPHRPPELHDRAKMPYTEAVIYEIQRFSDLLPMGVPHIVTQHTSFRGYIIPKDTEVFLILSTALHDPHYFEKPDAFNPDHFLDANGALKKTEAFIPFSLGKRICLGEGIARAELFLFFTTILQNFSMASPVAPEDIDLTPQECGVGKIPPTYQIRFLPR

[2] = Metabolic stability in cynomolgus monkey assessed as half life incubated for 24 hrs by LC-MS/MS analysis; format: ADME, Macaca fascicularis
[3] = Induction of CYP3A4 mRNA expression in human hepatocytes at 3.3 to 10 uM relative to control; format: ADME, cell-based, Hepatocyte; conditions: dose 3.3-10 µM
[4] = target: Voltage-gated inwardly rectifying potassium channel KCNH2 (Homo sapiens, UniProt Q12809); experiment: Inhibition of human ERG by patch clamp method
Chain of Voltage-gated inwardly rectifying potassium channel KCNH2 (Q12809 whole entry): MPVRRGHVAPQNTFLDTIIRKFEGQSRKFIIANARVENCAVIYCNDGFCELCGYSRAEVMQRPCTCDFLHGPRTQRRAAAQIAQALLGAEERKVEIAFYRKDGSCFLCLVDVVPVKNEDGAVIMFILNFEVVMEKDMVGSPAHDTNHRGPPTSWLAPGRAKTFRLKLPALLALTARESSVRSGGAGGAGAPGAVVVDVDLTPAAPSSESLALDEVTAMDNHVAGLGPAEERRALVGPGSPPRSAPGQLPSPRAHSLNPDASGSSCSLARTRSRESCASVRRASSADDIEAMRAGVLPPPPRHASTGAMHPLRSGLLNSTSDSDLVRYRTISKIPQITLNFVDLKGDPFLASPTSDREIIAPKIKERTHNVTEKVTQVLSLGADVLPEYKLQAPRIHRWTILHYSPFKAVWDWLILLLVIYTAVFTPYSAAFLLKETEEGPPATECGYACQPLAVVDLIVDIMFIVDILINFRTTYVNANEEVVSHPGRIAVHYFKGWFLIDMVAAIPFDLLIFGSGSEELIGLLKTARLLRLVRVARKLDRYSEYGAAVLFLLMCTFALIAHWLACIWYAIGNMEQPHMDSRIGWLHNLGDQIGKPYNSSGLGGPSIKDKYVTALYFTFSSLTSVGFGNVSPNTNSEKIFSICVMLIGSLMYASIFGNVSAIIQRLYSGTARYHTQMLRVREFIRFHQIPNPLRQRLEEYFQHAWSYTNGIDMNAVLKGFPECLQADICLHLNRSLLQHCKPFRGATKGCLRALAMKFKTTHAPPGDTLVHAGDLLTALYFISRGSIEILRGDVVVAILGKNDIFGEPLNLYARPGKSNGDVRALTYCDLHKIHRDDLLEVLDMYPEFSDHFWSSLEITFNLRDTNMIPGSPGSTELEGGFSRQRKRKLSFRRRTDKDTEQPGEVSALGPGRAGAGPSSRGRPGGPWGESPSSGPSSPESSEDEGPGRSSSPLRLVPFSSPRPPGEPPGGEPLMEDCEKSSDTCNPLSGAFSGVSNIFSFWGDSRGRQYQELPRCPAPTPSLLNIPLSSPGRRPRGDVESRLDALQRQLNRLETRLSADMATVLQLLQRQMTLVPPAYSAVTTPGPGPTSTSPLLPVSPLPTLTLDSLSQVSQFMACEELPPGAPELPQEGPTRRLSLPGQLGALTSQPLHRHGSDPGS

[5] = Cardiotoxicity in unconscious telemeterized rabbit assessed as increase in QTcv time at 10 mg/kg; format: toxicity, organism-based, Oryctolagus cuniculus; conditions: in vivo
[6] = Fraction unbound in human plasma measured after 24 hrs by LC-MS/MS analysis; format: ADME, cell-free
[7] = Fraction unbound in cynomolgus monkey plasma measured after 24 hrs by LC-MS/MS analysis; format: ADME, cell-free, Macaca fascicularis
Cytochrome P450 2C19 = Cytochrome P450 2C19 (Homo sapiens, UniProt P33261); experiment: Inhibition of CYP2C19 in human liver microsomes; format: ADME
Chain of Cytochrome P450 2C19 (P33261 whole entry): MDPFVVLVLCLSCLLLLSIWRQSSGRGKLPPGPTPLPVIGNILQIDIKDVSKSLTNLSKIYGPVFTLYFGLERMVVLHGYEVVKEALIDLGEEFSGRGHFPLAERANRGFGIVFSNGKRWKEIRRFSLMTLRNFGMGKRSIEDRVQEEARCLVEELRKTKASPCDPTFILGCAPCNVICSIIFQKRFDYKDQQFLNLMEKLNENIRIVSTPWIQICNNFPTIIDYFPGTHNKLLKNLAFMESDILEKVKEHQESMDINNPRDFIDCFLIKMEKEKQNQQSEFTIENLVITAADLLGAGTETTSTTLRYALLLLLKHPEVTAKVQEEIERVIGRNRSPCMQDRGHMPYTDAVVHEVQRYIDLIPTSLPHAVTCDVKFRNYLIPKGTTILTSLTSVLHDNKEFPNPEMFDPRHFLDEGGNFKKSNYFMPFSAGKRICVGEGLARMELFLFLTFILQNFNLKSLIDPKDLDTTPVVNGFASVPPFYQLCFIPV

[8] = Plasma concentration in Harlan Sprague-Dawley rat at 10 mg/kg, po measured after 5 hrs; format: ADME, organism-based
[9] = Cmax in Beagle dog at 300 mg/kg, po measured up to 24 hrs by LC-MS/MS analysis; format: ADME, organism-based, Canis lupus familiaris; parameters: route oral, dose 300 mg/kg, time >=24; conditions: in vivo
Outline: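 Dogs given an acute single oral dose of 300 mg/kg; plasma Cmax and AUC measured alongside bilirubin and other clinical pathology assessments.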

[10] = Aqueous solubility of the compound at pH 6.5; format: physicochemical; conditions: buffer
[11] = Toxicity in rat assessed as change in gamma-secretase modulator function at 100 mg/kg, po administered for 2 week; format: organism-based; conditions: in vivo, 336 h, time 2 weeks
[12] = Octanol/water partition coefficient, logD of the compound at pH 7.4 by shake flask method; format: physicochemical
H4 [13] = experiment: Inhibition of amyloid beta (1 to 42) secretion in human H4 cells overexpressing APP incubated for 24 hrs by MALDI-TOF mass spectrometric analysis; format: functional, cell-based
[14] = target: Gamma-secretase (Homo sapiens) (UniProt Q96BI3+Q9NZ42+Q8WW43+P49768+Q92542+P49810); experiment: Modulation of gamma-secretase in human H4 cells overexpressing APP incubated assessed as increase in amyloid beta (1 to 37) secretion for 24 hrs by MALDI-TOF mass spectrometric analysis; format: cell-based; conditions: filed as modulator
Outline: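 H4-APPsw cells treated with compound; secreted Aβ species quantified by mass spectrometry; total Aβ1-x checked by ELISA up to 10 μM.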

Cytochrome P450 2D6 = Cytochrome P450 2D6 (Homo sapiens, UniProt P10635); experiment: Inhibition of CYP2D6 in human liver microsomes; format: ADME
Chain of Cytochrome P450 2D6 (P10635 whole entry): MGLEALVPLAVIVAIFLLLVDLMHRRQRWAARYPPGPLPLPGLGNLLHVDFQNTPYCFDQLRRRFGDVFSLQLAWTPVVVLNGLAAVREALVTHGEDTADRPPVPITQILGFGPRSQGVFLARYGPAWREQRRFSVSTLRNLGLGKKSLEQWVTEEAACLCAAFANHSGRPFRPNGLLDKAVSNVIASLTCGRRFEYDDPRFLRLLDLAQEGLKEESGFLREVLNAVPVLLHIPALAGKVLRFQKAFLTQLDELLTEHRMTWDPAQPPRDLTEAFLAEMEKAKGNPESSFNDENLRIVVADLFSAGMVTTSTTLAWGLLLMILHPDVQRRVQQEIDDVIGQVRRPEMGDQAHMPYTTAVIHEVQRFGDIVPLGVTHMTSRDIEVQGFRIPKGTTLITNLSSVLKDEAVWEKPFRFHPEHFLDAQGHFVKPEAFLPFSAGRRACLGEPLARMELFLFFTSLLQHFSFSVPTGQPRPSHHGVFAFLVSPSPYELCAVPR

[15] = Cardiotoxicity in unconscious telemeterized rabbit assessed as increase in QTcv time at 3 mg/kg; format: toxicity, organism-based, Oryctolagus cuniculus; conditions: in vivo
[16] = Hemodynamic activity in unconscious telemeterized rabbit assessed as increase in blood pressure at >= 10 mg/kg; format: ADME, organism-based, Oryctolagus cuniculus; conditions: in vivo
[17] = Toxicity in Beagle dog assessed as NOAEL administered for 1 month; parameters: species or system Canis lupus familiaris; conditions: in vivo, 730 h, time 1 months
[18] = target: T2, Solute carrier organic anion transporter family member 1B1 (Homo sapiens, UniProt Q9Y6L6); experiment: Inhibition of OATP1B1 (unknown origin); format: ADME
T2 sequence (Q9Y6L6 whole entry): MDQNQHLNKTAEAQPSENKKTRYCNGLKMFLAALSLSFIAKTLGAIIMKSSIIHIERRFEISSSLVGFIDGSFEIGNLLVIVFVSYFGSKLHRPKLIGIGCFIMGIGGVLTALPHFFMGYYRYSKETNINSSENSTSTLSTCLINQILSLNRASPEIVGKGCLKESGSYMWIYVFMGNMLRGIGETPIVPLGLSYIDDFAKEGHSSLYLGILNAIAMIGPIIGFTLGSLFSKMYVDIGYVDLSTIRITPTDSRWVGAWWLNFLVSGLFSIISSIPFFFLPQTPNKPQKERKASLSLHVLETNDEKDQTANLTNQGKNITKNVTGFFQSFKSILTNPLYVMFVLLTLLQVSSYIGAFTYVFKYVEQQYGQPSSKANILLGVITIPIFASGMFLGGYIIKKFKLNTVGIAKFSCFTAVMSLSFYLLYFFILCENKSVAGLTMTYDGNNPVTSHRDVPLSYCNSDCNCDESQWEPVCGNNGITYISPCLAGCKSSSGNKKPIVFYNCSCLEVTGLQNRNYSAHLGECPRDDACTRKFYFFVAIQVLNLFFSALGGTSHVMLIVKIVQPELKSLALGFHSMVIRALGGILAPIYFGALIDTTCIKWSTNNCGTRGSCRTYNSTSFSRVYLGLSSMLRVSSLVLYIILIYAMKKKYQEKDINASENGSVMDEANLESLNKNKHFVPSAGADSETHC

[19] = Induction of CYP3A4 mRNA expression in human hepatocytes at 1 uM relative to control; format: ADME, cell-based, Hepatocyte
[20] = Toxicity in rat assessed as reduction in food consumption at 100 mg/kg, po administered for 2 week; format: organism-based; conditions: in vivo, 336 h, time 2 weeks
[21] = Plasma exposure (AUC) in rat at 10 mg/kg measured after 24 hrs
[22] = Toxicity in rat assessed as change in bilirubin secretion at 10 to 100 mg/kg, po administered for 2 week; format: organism-based; conditions: in vivo, 336 h, dose 10-100 mg/kg, time 2 weeks
[23] = Toxicity in rat assessed as stress at 100 mg/kg, po administered for 2 week; format: organism-based; conditions: in vivo, 336 h, time 2 weeks
[24] = Toxicity in rat assessed as change in notch related goblet cell metaplasia in the duodenum at 100 mg/kg, po administered for 2 week; format: organism-based; conditions: in vivo, 336 h, time 2 weeks

CNc1nc(Nc2ccc(-n3cnc(C)n3)c(OC)c2)nc2c1CC[C@H]2c1ccc(F)cc1
Activity (Brain): 45% | inhibition (H4 [1]): Active | IC50 (Cytochrome P450 2B6): > 40 µM | t1/2 [2]: 11 min | Activity [3]: 36% | IC50 [4]: 1.2 µM | Time [5]: 10 ms | Fu [6]: 0.6% | Fu [7]: 1.3% | IC50 (Cytochrome P450 2C19): 8.3 µM | concentration at 5 h [8]: 1.4 µM | Cmax [9]: 14 µM | solubility [10]: 0.1 µg/mL (≈ 0.224 µM) | Activity [11]: Non-Toxic | logD [12]: 4.34 | inhibition (H4 [13]): Active | inhibition [14]: Active | IC50 (Cytochrome P450 2D6): 18 µM | Time [15]: 4 ms | Activity [16]: Non-Toxic | NOAEL [17]: 150 mg/kg | IC50 [18]: 0.066 µM | Activity [19]: 16% | Activity [20]: Non-Toxic | AUC at 24 h [21]: 32 µM·h | Activity [22]: Non-Toxic | Activity [23]: Non-Toxic | Activity [24]: Non-Toxic
